# The sample as a whole holds a higher share of hits than the screen did.
# Fibroblast inh = blocks proliferation of human lung fibroblasts. LL 47 human lung fibroblast viability, ATP luminescence; stronger effect = lower value. viability, % at 10 µM. 1.1% of 85,000 active. AID 719;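 active = viability at or below 50% in the single dose screen; inactive = viability above 50%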;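 also: compound exposure lasted 72 h before the ATP readout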
#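 material = human LL 47 lung fibroblast cells | dosing = compounds added from tenfold dosing solution, 0.1% DMSO final | timing = overnight cell rest, 72 h compound treatment at 37 °C | measured by = CellTiter-Glo luminescence measuring cellular ATP | evaluation = % viability versus median cells-only luminescence | control set = cell-only wells, no compound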
# H69AR growth 86K = blocks growth of human H69AR lung tumor cells; 6% of 85,000 active; H69AR lung tumor viability, ATP luminescence, 72 h; stronger effect = lower value; viability, % at 10 µM;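 active = viability at or below 40%; inactive = viability above 40%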;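 also: multidrug resistant small cell line overexpressing MRP-1 efflux transporter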
# PTEN del growth = growth suppressors of cells with PTEN tumor suppressor deletion; HCT116 PTEN-null viability, CellTiter-Glo, 60 h; stronger effect = lower value; viability, % at 10 µM; 1.2% of 140,000 active; AID 827;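 active = viability at or below a set limit, 4 SD under the median of all tested compounds, cut at about 3.7% in these data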;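 also: PTEN knockout HCT116 line with beta catenin targeted HCT116 as companion control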
# HUVEC prolif 384 = blocks proliferation of human endothelial cells; viability, % at 10 µM (by protocol); HUVEC proliferation, CellTiter-Glo luminescence, 72 h; stronger effect = lower value; 1.1% of 86,000 active;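 active = viability at or below 30%; inactive = viability above 30%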
# bCat KO growth = beta-catenin-lacking colon tumor cell growth suppression. HCT116 beta-catenin knockout viability, CellTiter-Glo, 60 h; stronger effect = lower value. viability, % at 10 µM. 1.5% of 140,000 active;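 active = viability at or under a set limit, the compound median less 4 SD, cut at about 6% in these data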
# Hits are given with their value; n = inactive; x = no result given.
SMILES,Fibroblast inh,H69AR growth 86K,PTEN del growth,HUVEC prolif 384,bCat KO growth
O=C1CSC(=S)N1c1cccnc1,n,n,n,n,n
O=C(NCCO)c1c(O)c2cccc3c2n(c1=O)CC3,n,x,n,n,n
CCOc1ccc(-c2[nH]ncc2Oc2ccccc2OCC)c(O)c1,n,12,n,n,n
COc1cc(C(=O)Nc2cc(C)ccn2)cc(OC)c1OC,n,n,n,n,n
CCC(C)NC(=O)/C=C1\Sc2ccccc2NC1=O (stereo not drawn),x,x,n,x,n
O=C(Nc1nnc(-c2ccc3c(c2)CCCC3)o1)c1ccc(Cl)cc1Cl,n,n,n,29,n
Cc1ccc(S(=O)(=O)N2CCOCC2)cc1NC(=O)COC(=O)c1cc(=O)c2ccccc2o1,x,x,n,x,n
CCc1nnc(NC(=O)CSc2nnc(COc3ccccc3)n2-c2ccc(C)cc2)s1,n,n,n,n,n
O=S(=O)(CCN(CCS(=O)(=O)C(F)(F)F)CC1CCCO1)C(F)(F)F (stereo not drawn),44,n,1.5,n,1.6
CC(=O)c1c(C)oc2ccc(N(C(C)=O)S(=O)(=O)c3ccc(Cl)c([N+](=O)[O-])c3)cc12,x,x,n,x,n
COc1cc2cc(CN(C(=O)NC3CCCCC3)C3CCCC3)c(=O)[nH]c2cc1OC,n,n,n,n,n
O=C1C2C3C=CC(C3)C2C(=O)N1CNc1ccc(O)cc1 (stereo not drawn),n,29,n,n,n
COC(=O)c1nn(-c2ccccc2)c(Sc2ccc(Cl)cc2)c1/C=N/O,x,x,n,x,n
CCOC(=O)CNS(=O)(=O)c1cc(-c2n[nH]c(=O)c3ccccc23)ccc1C,n,n,n,n,n
CCc1ccc2[nH]c(=O)c(CN(Cc3ccccc3)C(=O)Nc3ccccc3OC)cc2c1,49,39,n,n,n
Cc1ccc(C2CC(=O)Nc3cc4c(cc32)OCCO4)s1 (stereo not drawn),n,n,n,n,n
CCc1cc[n+](C2=C([O-])c3ccccc3C(=O)/C2=N\S(=O)(=O)c2cccs2)cc1,x,x,3.2,x,2.8
COc1ccc(N2CCN(Cc3nc(N)nc(Nc4ccccc4OC)n3)CC2)cc1,n,7.7,n,n,n
Cc1ccc(Cl)cc1NC(=O)CC(O)(C(F)(F)F)C(F)(F)F,n,4.5,n,n,n
COc1cccc(N2CCN(C(=O)c3ccc(N4C(=O)NC5CC4(C)Oc4ccccc45)cc3)CC2)c1 (stereo not drawn),n,n,n,n,n
COc1ccc2c(c1OC)C(=O)O[C@@H]2[C@H]1c2c(cc3c(c2OC)OCO3)CCN1C,n,30.0,n,n,n
C=C(C)COc1ccc(-c2n[nH]c(C)c2-c2ccc(Br)cc2)c(O)c1,32,6.6,n,3.8,n
Cc1ccc(SCC(=O)Nc2ccc(-c3nc4ccccc4[nH]3)cc2)cc1,x,x,n,x,n
O=C1CC(c2ccccc2)n2nc(NC(=O)c3ccccc3)nc2N1 (stereo not drawn),x,x,n,x,n
Cc1csc(NC(=O)Nc2ccc(Cl)cc2)n1,n,n,n,n,n
SMILES,Fibroblast inh,H69AR growth 86K,PTEN del growth,HUVEC prolif 384,bCat KO growth
Cc1cc([N+](=O)[O-])ccc1NC(=S)NC(=O)C(c1ccccc1)c1ccccc1,n,32.1,n,n,n
COc1cc(/C=C2\SC(=Nc3ccc(N4CCOCC4)cc3)N(C)C2=O)ccc1OC(C)C(=O)O (stereo not drawn),x,x,n,x,n
Fc1ccc(Nc2nc(N3CCOCC3)c3ccccc3n2)cc1,n,35,x,n,x
CC1(C)CC(=O)C2=C(C1)Nc1ccccc1N=C2,n,0.3,n,n,n
c1cnc2c(c1)ccc1cccnc12,x,x,n,x,6.0
CCn1c(Cc2ccc(OC)cc2)nnc1SCC(=O)Nc1cccc(C(=O)OC)c1,48.0,n,0.6,n,0.9
Cc1cc(NC(=O)CSc2nc(C(C)C)nc3sc4c(c23)CCCC4)no1,18,5.6,n,n,n
CC(NC(=O)c1ccc(F)cc1)c1nc2ccccc2n1Cc1ccccc1F (stereo not drawn),n,38.0,n,n,n
CCOC(=O)c1cnn(-c2ncnc3c2cnn3Cc2ccccc2)c1N,n,26,x,20,x
CC(C)C(C)NC(=O)CSc1nc2scc(-c3ccco3)c2c(=O)n1-c1ccccc1 (stereo not drawn),n,n,n,n,n
N#CCSc1nc2cc(C(=O)N3CCCC3)ccc2c(=O)n1Cc1ccccc1,x,x,n,x,n
CCN(CC)S(=O)(=O)c1ccc(-c2nnc(SCc3nnc(-c4ccc(C)cc4)o3)n2CC)cc1,n,n,n,n,n
C=C(C)COc1ccc(-c2nc(N)ncc2Oc2ccc(OC)cc2)c(O)c1,n,n,n,n,n
CCN(CC)c1ccc2cc(C(=O)Nc3cccnc3N3CCOCC3)c(=O)oc2c1,n,21,x,n,x
Cc1cccc(C)c1N1CCN(c2ccc3nnc(C(F)(F)F)n3n2)CC1,n,24.7,n,12.6,n
O=C(O)c1ccccc1C(=O)N(Cc1ccccc1)Cc1ccccc1,n,n,n,n,n
O=C(Nc1ccc(CN2CCOCC2)cc1)c1cc2ccccc2o1,n,n,n,n,n
CN1CCc2nc(NC(=O)c3cccc(OC(F)F)c3)sc2C1,n,n,n,n,n
O=C(CSc1nccc2ccccc12)N1CCN(c2ccccn2)CC1,n,n,n,n,n
Cc1ccc2[nH]c(=O)c(C(c3nnnn3C3CCCC3)N(Cc3cccnc3)Cc3ccco3)cc2c1 (stereo not drawn),n,n,n,n,n
CN1CCN(C(=S)Nc2cc([N+](=O)[O-])ccc2Cl)CC1,x,x,n,x,n
CC(C)Oc1ccc(C(=O)Nc2ccc(NC(=O)c3ccco3)c(Cl)c2)cc1,n,n,n,n,n
CN(C)CCNS(=O)(=O)c1ccc(N2CCN(c3ccc(F)cc3)CC2)c([N+](=O)[O-])c1,x,x,n,x,n
Cc1nc(Sc2nnnn2C)c2c3c(sc2n1)CCC3,33,23,n,n,n
Fc1ccc(Sc2nc(-c3ccccc3)nnc2C(F)(F)F)cc1,x,x,2.1,x,4.1
SMILES,Fibroblast inh,H69AR growth 86K,PTEN del growth,HUVEC prolif 384,bCat KO growth
CCCCCCNS(=O)(=O)c1nc2nc(C)cc(C)n2n1,n,n,n,n,n
CC1=C(C(=O)Nc2ccccc2)C(c2ccc(C)o2)n2c(s/c(=C\c3ccco3)c2=O)=N1 (stereo not drawn),n,3.5,n,n,n
CCOc1ccc(C(=O)C(CN2CCOCC2)c2ccccc2)cc1 (stereo not drawn),x,x,2.7,x,3.1
CCSc1nnc(NC(=O)CCNS(=O)(=O)c2cc(Br)cnc2N)s1,n,38.6,n,n,n
O=C(Nc1ccc(Br)cn1)c1ccc2nccnc2c1,n,33.9,x,n,x
Cc1ccccc1NC(=O)c1ccccc1NC(=O)CCC(=O)O,x,x,n,x,n
Cc1ccc(S(=O)(=O)c2c(N)n(CCCO)c3nc4ccccc4nc23)cc1,n,n,n,n,n
Cc1nc(-c2ccccn2)sc1C(=O)Nc1ccc(Cl)c(Cl)c1,x,x,n,x,n
CC1CCCN(c2nc3c(c(=O)[nH]c(=O)n3C)n2CCCc2ccccc2)C1 (stereo not drawn),n,n,n,n,n
CCOc1cc(S(=O)(=O)NCc2ccc(OC)cc2)c(OCC)cc1-n1cnnn1,n,21.6,n,n,n
CCOc1ncccc1C(=O)Nc1cccc(C(=O)Nc2cccc(S(=O)(=O)CCO)c2)c1,n,30,n,n,n
Cc1ccccc1-c1noc(-c2ccc(Cl)cc2)n1,n,n,n,n,n
